From PubChem BioAssay
Records with an inconclusive call do not appear.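 Rule for the calls, unless noted: active = cell viability at or below a set limit in both duplicate runs, the limit being the all-compound median minus 4 SD (cut at about 23% in these data, passing the limit was not always enough); inconclusive = no clear call, values can overlap the other calls; inactive = the rest.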

Legend:
[1] = S. cerevisiae growth inhibition in permissive medium (OD615), pilot counter-assay for S. cerevisiae lifespan shortening project, permissive growth control (AID 705;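 active = growth inhibition above 25% in both replicates, a cutoff set 3 SD above the mean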); conditions: OD615, 24 h, at 10 µM, stronger effect = higher value
Procedure, shortened: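 System: S. cerevisiae with engineered DeaD lifespan system / Measured by: absorbance (optical density) at 615 nm / Read-out: reduction in yeast growth (OD615) / Times: 4 h cell pre-growth, 24 h exposure at 30 °C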

[2] = S. cerevisiae growth inhibition in restrictive medium, OD615, pilot screen, restrictive growth control, yeast lifespan reduction project (AID 706;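 active = growth inhibition above a set limit, 3 SD over mean compound inhibition, in both replicates, cut at about 43% in these data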;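 note: modified DeaD lifespan yeast strain shifted to restrictive glucose medium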); conditions: OD615, 48 h, at 10 µM, stronger effect = higher value
Procedure, shortened: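 System: Engineered S. cerevisiae DeaD strain | Buffer or medium: Glucose-based CSMM-D restrictive medium | Schedule: 4 h pre-incubation, 48 h exposure at 30 °C | Technique: Optical density at 615 nm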

[3] = doxorubicin toxicity protection in MRP-1 cells – H69AR cells, CellTiter-Glo, duplicate, MRP-1 activator project, pilot screen (AID 807;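 active = viability increase at or above a cutoff of the median across tested compounds plus 3 SD, cut at about 8.5% in these data, passing the limit was not always enough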;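 note: compound pretreatment 18-22 h then 72 h combined with doxorubicin; 0% = doxorubicin alone and 100% = vehicle without doxorubicin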); conditions: H69AR viability with doxorubicin, CellTiter-Glo luminescence; at 10 µM; stronger effect = higher value
[4] = viability of HCT116 without oncogenic beta-catenin – human colon tumor cells, pilot screen (AID 823); conditions: HCT116 beta-catenin knockout viability, CellTiter-Glo, 60 h; at 10 µM; stronger effect = lower value;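 note: 0% = wells killed by 20 µM Hyamine and 100% = untreated DMSO cell wells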
[5] = viability of PTEN-null HCT116 cells – cell-based, HCT116 clonal line, CellTiter-Glo, pilot screen (AID 824;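 active = viability at or below 27.92% in each of two runs, the all-compound median minus 4 SD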;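 note: 0% = 20 µM Hyamine control and 100% = vehicle cell control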); conditions: HCT116 PTEN-deleted viability, 60 h, at 10 µM, stronger effect = lower value
[6] = RAM pathway blockade in budding yeast – dse1pr::URA3 reporter, 5-FOA selection, pilot screen (AID 869;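 active = inhibition over a set limit, the all-compound mean plus 3 SD, in both replicate runs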;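 note: 0% = DMSO wells with no growth and 100% = 10 µM 1-NA-PP1 with full growth; RAM network block rescues cells from 5-FOA so hits raise OD615 growth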); conditions: S. cerevisiae dse1pr::URA3 5-FOA growth, OD615, 2 d; at 10 µM; stronger effect = higher value; strain carries analog-sensitive mutant Cbk1 kinase
[7] = RAM signaling pathway blockade in yeast – S. cerevisiae, Pdr1DBD-CYC8 efflux-inhibited sensitized strain, primary screen (AID 1298;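 active = RAM network inhibition above 8.4% in each of two replicates, 3 SD over the compound average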;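 note: 0% = DMSO untreated cells without growth and 100% = 10 µM 1-NA-PP1 full growth; higher means more yeast growth rescued from 5-FOA killing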); conditions: S. cerevisiae cbk1-as DSE1-URA3 strain, 5-FOA growth OD615, 2 d; at 50 µM; stronger effect = higher value

CCOC(=O)CN1c2ccccc2NC(=O)CC1C (configuration not stated)
inactive: growth inhibition [1] -5.11% | growth inhibition [2] -4.52% | viability increase [3] -4.06% | viability [4] 101% | viability [5] 98.9% | inhibition [6] 0.895% | RAM network inhibition [7] -0.43%

O=C(N[C@@H](Cc1ccccc1)C(=O)O)c1cccnc1
inactive: growth inhibition [1] -5.99% | growth inhibition [2] -10.1% | viability increase [3] 0.01% | viability [4] 96.1% | viability [5] 96.2% | inhibition [6] 2.62% | RAM network inhibition [7] 6.61%

CCOc1ccc(NS(=O)(=O)c2ccc3[nH]c(=O)oc3c2)cc1
inactive: growth inhibition [1] -11.6% | growth inhibition [2] -10.5% | viability increase [3] 1.01% | viability [4] 101% | viability [5] 92.6% | inhibition [6] 3.46% | RAM network inhibition [7] 4.48%

CCOc1ccc(NC(=O)Nc2ccc3c(c2)N(C)C(=O)CS3)cc1
inactive: growth inhibition [1] -12% | growth inhibition [2] -33.6% | viability increase [3] -4.56% | viability [4] 98.9% | viability [5] 89.1% | inhibition [6] 4.93% | RAM network inhibition [7] 5.76%

Cc1nc2ccc(N)cc2s1
inactive: growth inhibition [1] -15.7% | growth inhibition [2] -13.4% | viability increase [3] -2.73% | viability [4] 109% | viability [5] 112% | inhibition [6] 0.07% | RAM network inhibition [7] 1.25%

COc1ccc(F)cc1S(=O)(=O)Nc1ccc2c(c1)OCCO2
inactive: growth inhibition [1] -3.12% | growth inhibition [2] -5.07% | viability increase [3] -1.33% | viability [4] 91.1% | viability [5] 86.6% | inhibition [6] 2.45% | RAM network inhibition [7] 2.35%

CC1CCN(C(=O)c2ccc(NC(=O)C3CCCO3)cc2)CC1 (configuration not stated)
inactive: growth inhibition [1] -31.4% | growth inhibition [2] -18.3% | viability increase [3] -0.41% | viability [4] 96.4% | viability [5] 94.3% | inhibition [6] 1.26% | RAM network inhibition [7] 3.59%

CCOC(=O)c1cnn(CC2CCCCC2)c1N
inactive: growth inhibition [1] 0.805% | growth inhibition [2] 1.77% | viability increase [3] -0.78% | viability [4] 92.4% | viability [5] 94.4% | inhibition [6] 0.96% | RAM network inhibition [7] -0.52%

O=C(Nc1nnc(-c2ccc(Cl)s2)o1)C1CCCCC1
inactive: growth inhibition [1] -14.7% | growth inhibition [2] -4.65% | viability increase [3] -4.45% | viability [4] 68.4% | viability [5] 63.2% | inhibition [6] 3.44% | RAM network inhibition [7] 3.62%

O=C(Cn1ncc2c1-c1ccccc1OC2)Nc1nc2ccccc2s1
inactive: growth inhibition [1] -6.12% | growth inhibition [2] 18.7% | viability increase [3] -6.71% | viability [4] 93.9% | viability [5] 84.5% | inhibition [6] 0.785% | RAM network inhibition [7] -2.15%

O=C(Nc1ccccc1C(=O)NCc1ccco1)c1ccccc1
inactive: growth inhibition [1] -21.8% | growth inhibition [2] -6.89% | viability increase [3] -3.16% | viability [4] 100% | viability [5] 90.5% | inhibition [6] 1.55% | RAM network inhibition [7] 8.28%

Cn1c(=O)oc2cc(S(=O)(=O)N3CCCC(C(=O)NCCN4CCOCC4)C3)ccc21 (configuration not stated)
inactive: growth inhibition [1] -1% | growth inhibition [2] 10.4% | viability increase [3] -0.15% | viability [4] 103% | viability [5] 108% | inhibition [6] 0.68% | RAM network inhibition [7] 4.15%

COc1ccc(C2CC(=O)C3=C(C2)NC(C)=C(C#N)C3c2ccc(N(C)C)cc2)cc1 (configuration not stated)
inactive: growth inhibition [1] -6.35% | growth inhibition [2] 7.55% | viability increase [3] 0.06% | viability [4] 78.5% | viability [5] 75.8% | inhibition [6] 2.72% | RAM network inhibition [7] 5.79%

CCC1(C)C2(C#N)C(N)=NC(OC)(OC)C12C#N (configuration not stated)
inactive: growth inhibition [1] -5.98% | growth inhibition [2] -10.1% | viability increase [3] -0.83% | viability [4] 106% | viability [5] 99.3% | inhibition [6] 1.41% | RAM network inhibition [7] 2.07%

O=C(CSc1nc2ccccc2c(=O)[nH]1)N1CCCCC1
inactive: growth inhibition [1] -16.2% | growth inhibition [2] -5.08% | viability increase [3] -2.69% | viability [4] 98.7% | viability [5] 84.7% | inhibition [6] 0.395% | RAM network inhibition [7] -0.51%

CC1=C(C(=O)OCc2ccccc2)C(c2ccc(N3CCOCC3)cc2)NC(=O)N1 (configuration not stated)
inactive: growth inhibition [1] -6.21% | growth inhibition [2] -3.42% | viability increase [3] 0.5% | viability [4] 100% | viability [5] 98.9% | inhibition [6] 0.99% | RAM network inhibition [7] 4.42%
